From ChEMBL document CHEMBL4477171, “Identification of PTP1B and α-Glucosidase Inhibitory Serrulatanes from Eremophila spp. by Combined use of Dual High-Resolution PTP1B and α-Glucosidase Inhibition Profiling and HPLC-HRMS-SPE-NMR” (J Nat Prod, 2016)
Each block holds one molecule with its values, some of them ahead of it. The source made the active and inactive calls. The rule behind the calls is not given here.

What was measured:
[1] = molecular target: T1, Tyrosine-protein phosphatase non-receptor type 1 (Homo sapiens, UniProt P18031); experiment: (§1) Inhibition of recombinant human PTP1B preincubated for 10 mins followed by protein addition using pNPP substrate
T1 sequence (P18031 whole entry): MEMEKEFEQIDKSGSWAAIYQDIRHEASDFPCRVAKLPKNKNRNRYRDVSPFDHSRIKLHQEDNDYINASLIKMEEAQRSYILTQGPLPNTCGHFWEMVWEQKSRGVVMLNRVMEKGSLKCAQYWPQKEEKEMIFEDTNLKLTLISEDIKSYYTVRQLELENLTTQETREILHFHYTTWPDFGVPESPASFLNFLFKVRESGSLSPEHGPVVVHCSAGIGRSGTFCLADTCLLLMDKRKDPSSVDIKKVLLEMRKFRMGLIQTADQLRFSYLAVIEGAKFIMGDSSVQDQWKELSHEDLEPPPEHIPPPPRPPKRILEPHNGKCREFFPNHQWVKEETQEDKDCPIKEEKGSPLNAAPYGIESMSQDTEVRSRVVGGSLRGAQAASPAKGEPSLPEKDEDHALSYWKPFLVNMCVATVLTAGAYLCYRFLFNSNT
In short: (§2)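 Compounds were dissolved in MeOH as dilution series, dispensed in triplicate and dried. Residues were taken up in DMSO in 50 mM Tris/50 mM bis-Tris buffer with 100 mM NaCl, pH 7.0, at 25 °C. Final conditions were 10% DMSO, 1 mM EDTA, 0.5 mM pNPP and 2 mM DTT. After a 10 min preincubation, recombinant human PTP1B (0.05 μg/well) was added to start the reaction. A405 was read every 30 s for 10 min. Inhibition was calculated from the rate slope against the blank, and IC50 from dose–response curves.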

[2] = molecular target: T1, Tyrosine-protein phosphatase non-receptor type 1; experiment: Inhibition of GST-tagged human PTP1B expressed in Escherichia coli using pNPP substrate assessed as reduction in p-nitrophenol release; in short: as §2
[3] = molecular target: T2, Tyrosine-protein phosphatase non-receptor type 1 (Homo sapiens) (UniProt P18031); experiment: as §1; in short: as §2
T2 sequence (whole entry): T1 sequence (P18031 whole entry)

Saccharomyces cerevisiae = experiment: Inhibition of Saccharomyces cerevisiae alpha-glucosidase type-1 pre-incubated for 10 mins before pNPG substrate addition assessed as reduction in p-nitrophenol release
In short: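 Dried residues were dissolved in 25% DMSO in 0.1 M phosphate buffer, pH 6.9, at 25 °C. α-Glucosidase was added to 0.25 U/mL final (6.25% DMSO final) and preincubated for 10 min. The reaction was started with pNPG (1.25 mM final). A405 was read every 30 s for 10 min, and inhibition was taken from the cleavage rate relative to the blank.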

IC50 [1]: 3.44 µM
SMILES: CC(C)CC(=O)OC[C@H](C)CCC[C@H](C)[C@@H]1CC[C@@H](C)c2c1cc(C(=O)O)c(O)c2O

inhibition [3]: Active
SMILES: CC(C)=CCC[C@H](C)[C@@H]1CC[C@@H](C)c2c1cc(C(=O)O)c(O)c2O

inhibition [3]: Active
SMILES: CC(C)=CCC(=O)OC[C@H](C)CCC[C@H](C)[C@@H]1CC[C@@H](C)c2c(O)cc(C(=O)O)cc21

IC50 [1]: 1260 µM
SMILES: C[C@@H](CO)CCC[C@H](C)[C@@H]1CC[C@@H](C)c2c1cc(C(=O)O)c(O)c2O

inhibition (Saccharomyces cerevisiae): Active
SMILES: C[C@@H](CO)CCC[C@H](C)[C@@H]1CC[C@@H](C)c2c(O)cc(C(=O)O)cc21

inhibition [3]: Active
SMILES: COc1cc(/C=C/C(=O)OC[C@H](C)CCC[C@H](C)[C@@H]2CC[C@@H](C)c3c2cc(C(=O)O)c(O)c3O)ccc1O

inhibition (Saccharomyces cerevisiae): Active
SMILES: C/C(=C\CC[C@H](C)[C@@H]1CC[C@@H](C)c2c(O)cc(C(=O)O)cc21)CO

IC50 [1]: 7.67 µM
SMILES: CCCC(=O)OC[C@H](C)CCC[C@H](C)[C@@H]1CC[C@@H](C)c2c1cc(C(=O)O)c(O)c2O

IC50 [1]: 6.27 µM
SMILES: C[C@H](CCC[C@H](C)[C@@H]1CC[C@@H](C)c2c(O)cc(C(=O)O)cc21)COC(=O)/C=C/c1ccccc1

inhibition [3]: Active
SMILES: C[C@H](CCC[C@H](C)[C@@H]1CC[C@@H](C)c2c(O)cc(C(=O)O)cc21)COC(=O)CCc1ccccc1

inhibition [3]: Active
SMILES: C[C@H](CCC[C@H](C)[C@@H]1CC[C@@H](C)c2c1cc(C(=O)O)c(O)c2O)COC(=O)/C=C/c1ccc(O)c(O)c1

More lines, now with the values behind:

SMILES: O=C1c2c(O)cc(O)c3c2[C@@H]2[C@@H](c4ccccc4O[C@H]2c2cccc(O)c2-3)[C@H]1O [OHIOENSIN G]
IC50 [2]: 3.5 to 7.6 µM

SMILES: C/C(C=O)=C\CC[C@H](C)[C@@H]1CC[C@@H](C)c2c(O)cc(C(=O)O)cc21
inhibition (Saccharomyces cerevisiae): Active

SMILES: O=C1C[C@]2(O)c3ccccc3O[C@H]3c4cc(O)ccc4-c4c(O)cc(O)c1c4[C@@H]32 [OHIOENSIN F]
IC50 [2]: 3.5 to 7.6 µM

SMILES: OC[C@H]1O[C@@H](O[C@@H]2c3ccccc3[C@H](O)C[C@H]2O)[C@H](O)[C@@H](O)[C@@H]1O
IC50 [2]: 5.5 µM

SMILES: C=C1CC[C@@H]2[C@H]1[C@H]1[C@@H](C(C)CC(=O)C=C(C)C)CC[C@]12C (stereo partly specified)
IC50 [2]: 5.9 µM

SMILES: O=C1C[C@@H]2c3ccccc3O[C@H]3c4cc(O)ccc4-c4c(O)cc(O)c1c4[C@H]23 [OHIOENSIN A]
IC50 [2]: 3.5 to 7.6 µM

SMILES: C=C(CCC=C(C)C)[C@H]1CC[C@]2(C)CCCC(=C)[C@H]2C1 [LOBOPHYTUMIN C]
IC50 [2]: 7.8 µM

SMILES: COc1cc(O)c2c(c1)O[C@H](c1ccc(O)cc1)CC2=O
inhibition (Saccharomyces cerevisiae): Active

SMILES: COc1cc(O)c2c3c1-c1ccc(O)cc1[C@@H]1Oc4ccccc4[C@@H](CC2=O)[C@@H]31
IC50 [2]: 3.5 to 7.6 µM

SMILES: CC1=CCC[C@H]2[C@@H](C)[C@@](C)(CC3=C(O)C(=O)C=C(CCCS(=O)(=O)O)C3=O)CC[C@]12C
IC50 [2]: 1.5 µM
